# Laboratory results: ChEMBL document CHEMBL2034906, “Inhibition of tumor cells interacting with stromal cells by xanthones isolated from a Costa Rican Penicillium sp” (J Nat Prod, 2012)
# Columns and labels:
# [1] = Cytotoxicity against human OCI-My5 cells after 48 hrs by luminometric analysis; assay type: functional, cell-based; conditions: OCI-My5, 48 h
# Procedure, shortened: (§1)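 Tumor cells were cultured without HS-5 stromal cells and treated with increasing compound concentrations for 48 h. Luciferin substrate was added, cultures were incubated 30 min, and bioluminescence was read on a luminometer. Signal was normalized to the non-treated control, with each condition in quadruplicate, and IC50 was calculated.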
# MDA-MB-231 [2] = test: Cytotoxicity against human MDA-MB-231 cells after 48 hrs by luminometric analysis in presence of HS5 bone marrow stromal cells; assay type: functional, cell-based; conditions: MDA-MB-231, 48 h
# Procedure, shortened: (§2)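 Tumor cells were co-cultured with HS-5 bone marrow stromal cells. For non-adherent tumors, stroma was seeded overnight, then tumor cells were overlaid and treated the next day. For adherent tumors, stroma and tumor cells were plated together overnight, then treated. Cells received increasing compound concentrations for 48 h. Luciferin was added for 30 min and bioluminescence read. Signal was normalized to the untreated control, in quadruplicate, and IC50 was calculated.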
# [3] = Cytotoxicity against human Farage cells after 48 hrs by luminometric analysis; assay type: functional, cell-based; procedure, shortened: as §1
# [4] = Cytotoxicity against human KMS34 cells after 48 hrs by luminometric analysis in presence of HS5 bone marrow stromal cells; assay type: functional, cell-based; conditions: KMS-34, 48 h; procedure, shortened: as §2
# HT [5] = test: Cytotoxicity against human HT cells after 48 hrs by luminometric analysis; assay type: functional, cell-based; procedure, shortened: as §1
# NCI-H929 (Homo sapiens) [6] = test: Cytotoxicity against human NCI-H929 cells after 48 hrs by luminometric analysis in presence of HS5 bone marrow stromal cells; conditions: NCI-H929, 48 h
# PC-3 [7] = test: Cytotoxicity against human PC3 cells after 48 hrs by luminometric analysis in presence of HS5 bone marrow stromal cells; assay type: functional, cell-based; conditions: PC-3, 48 h; procedure, shortened: as §2
# L-363 [8] = test: Cytotoxicity against human L363 cells after 48 hrs by luminometric analysis; assay type: functional, cell-based; conditions: L-363, 48 h; procedure, shortened: as §1
# [9] = Cytotoxicity against human 8226/DOX40 cells after 48 hrs by luminometric analysis in presence of HS5 bone marrow stromal cells; assay type: functional, cell-based; procedure, shortened: as §2
# [10] = Cytotoxicity against human Farage cells after 48 hrs by luminometric analysis in presence of HS5 bone marrow stromal cells; assay type: functional, cell-based; procedure, shortened: as §2
# [11] = Cytotoxicity against human 8226/DOX40 cells after 48 hrs by luminometric analysis; assay type: functional, cell-based; procedure, shortened: as §1
# [12] = Cytotoxicity against human MM1S cells after 48 hrs by luminometric analysis in presence of HS5 bone marrow stromal cells; assay type: functional, cell-based; conditions: MM1.S; procedure, shortened: as §2
# [13] = Cytotoxicity against human OCILY17R cells after 48 hrs by luminometric analysis; assay type: functional, cell-based; procedure, shortened: as §1
# [14] = Cytotoxicity against human KMS34 cells after 48 hrs by luminometric analysis; assay type: functional, cell-based; conditions: KMS-34, 48 h; procedure, shortened: as §1
# OPM-2 [15] = test: Cytotoxicity against human OPM2 cells after 48 hrs by luminometric analysis in presence of HS5 bone marrow stromal cells; assay type: functional, cell-based; conditions: OPM-2, 48 h; procedure, shortened: as §2
# [16] = Cytotoxicity against human KU-812F cells after 48 hrs by luminometric analysis in presence of HS5 bone marrow stromal cells; assay type: functional, cell-based; procedure, shortened: as §2
# HT [17] = test: Cytotoxicity against human HT cells after 48 hrs by luminometric analysis in presence of HS5 bone marrow stromal cells; assay type: functional, cell-based; procedure, shortened: as §2
# MDA-MB-231 [18] = test: Cytotoxicity against human MDA-MB-231 cells after 48 hrs by luminometric analysis; assay type: functional, cell-based; conditions: MDA-MB-231, 48 h; procedure, shortened: as §1
# NCI-H929 (Homo sapiens) [19] = test: Cytotoxicity against human NCI-H929 cells after 48 hrs by luminometric analysis; conditions: NCI-H929, 48 h
# RPMI-8226 [20] = test: Cytotoxicity against human RPMI8226 cells after 48 hrs by luminometric analysis in presence of HS5 bone marrow stromal cells; assay type: functional, cell-based; conditions: RPMI-8226, 48 h; procedure, shortened: as §2
# [21] = Cytotoxicity against human OCILY17R cells after 48 hrs by luminometric analysis in presence of HS5 bone marrow stromal cells; assay type: functional, cell-based; procedure, shortened: as §2
# L-363 [22] = test: Cytotoxicity against human L363 cells after 48 hrs by luminometric analysis in presence of HS5 bone marrow stromal cells; assay type: functional, cell-based; conditions: L-363, 48 h; procedure, shortened: as §2
# RPMI-8226 [23] = test: Cytotoxicity against human RPMI8226 cells after 48 hrs by luminometric analysis; assay type: functional, cell-based; conditions: RPMI-8226, 48 h; procedure, shortened: as §1
# PC-3 [24] = test: Cytotoxicity against human PC3 cells after 48 hrs by luminometric analysis; assay type: functional, cell-based; conditions: PC-3, 48 h; procedure, shortened: as §1
# OPM-2 [25] = test: Cytotoxicity against human OPM2 cells after 48 hrs by luminometric analysis; assay type: functional, cell-based; conditions: OPM-2, 48 h; procedure, shortened: as §1
# [26] = Cytotoxicity against human KU-812F cells after 48 hrs by luminometric analysis; assay type: functional, cell-based; procedure, shortened: as §1
# [27] = Cytotoxicity against human MM1S cells after 48 hrs by luminometric analysis; assay type: functional, cell-based; conditions: MM1.S; procedure, shortened: as §1
# [28] = Cytotoxicity against human OCI-My5 cells after 48 hrs by luminometric analysis in presence of HS5 bone marrow stromal cells; assay type: functional, cell-based; conditions: OCI-My5, 48 h; procedure, shortened: as §2
# [29] = Cytotoxicity against human HS5 cells after 48 hrs by luminometric analysis; assay type: cell-based; conditions: HS5, 48 h
# [30] = Cytotoxicity against human THLE3 cells after 48 hrs by luminometric analysis; assay type: cell-based; conditions: THLE3, 48 h
# RPMI-8226 [31] = test: Ratio of IC50 for human RPMI8226 cells in absence of HS5 bone marrow stromal cells to IC50 for human RPMI8226 in presence of HS5 bone marrow stromal cells; assay type: functional
# [32] = Cytotoxicity against human HOBIT cells after 48 hrs by luminometric analysis; assay type: cell-based
# [33] = Cytotoxicity against human SVGp12 cells after 48 hrs by luminometric analysis; assay type: cell-based; conditions: SVGp12, 48 h
SMILES,IC50 (MDA-MB-231 [2]) [µM],IC50 [3] [µM],IC50 (HT [5]) [µM],IC50 (NCI-H929 (Homo sapiens) [6]) [µM],IC50 (PC-3 [7]) [µM],IC50 [9] [µM],IC50 [10] [µM],IC50 [11] [µM],IC50 [12] [µM],IC50 (OPM-2 [15]) [µM],IC50 [16] [µM],IC50 (HT [17]) [µM],IC50 (MDA-MB-231 [18]) [µM],IC50 (NCI-H929 (Homo sapiens) [19]) [µM],IC50 (RPMI-8226 [20]) [µM],IC50 (RPMI-8226 [23]) [µM],IC50 (PC-3 [24]) [µM],IC50 (OPM-2 [25]) [µM],IC50 [26] [µM],IC50 [27] [µM],other results
CC(=O)OC[C@]12Oc3c(-c4ccc5c(c4O)C(=O)C4=C(O)C[C@@H](C)[C@@H](OC(C)=O)[C@@]4(CO)O5)ccc(O)c3C(=O)C1=C(O)C[C@@H](C)[C@H]2OC(C)=O (relative stereo),34.2,12.4,10.8,35.2,66.3,21.6,10.5,15,47.1,10.5,24.2,9.9,43.4,54.5,8.9,12.9,122,12.7,14.6,37.1,IC50 [1]: 18.8 µM; IC50 [4]: 55.6 µM; IC50 (L-363 [8]): 66 µM; IC50 [13]: 31.1 µM; IC50 [14]: 22.6 µM; IC50 [21]: 47.4 µM; IC50 (L-363 [22]): 79.4 µM; IC50 [28]: 47.7 µM
CC(=O)OC[C@]12Oc3cccc(O)c3C(=O)C1=C(O)C[C@@H](C)[C@H]2OC(C)=O (relative stereo),118,200,100,94.8,216,24.2,38.7,11.6,186,44.8,95.9,34.9,164,188,34,71.6,1380,42.8,44.9,168,IC50 [1]: 158 µM; IC50 [4]: 199 µM; IC50 (L-363 [8]): 464 µM; IC50 [13]: 1620 µM; IC50 [14]: 153 µM; IC50 [21]: 293 µM; IC50 (L-363 [22]): 199 µM; IC50 [28]: 384 µM
CC(=O)O[C@@H]1[C@H](C)CC(O)=C2C(=O)c3c(ccc(-c4ccc5c(c4O)C(=O)C4=C(O)C[C@@H](C)[C@@H](OC(C)=O)[C@@]4(CO)O5)c3O)O[C@@]21CO [DICERANDROL A],38.4,15.6,–,22.9,71.7,36.9,14.8,22.8,33.3,–,46.6,–,43.3,42.5,–,–,100,–,24.6,28.9,–
CC(=O)OC[C@]12Oc3ccc(-c4ccc5c(c4O)C(=O)C4=C(O)C[C@@H](C)[C@@H](OC(C)=O)[C@@]4(CO)O5)c(O)c3C(=O)C1=C(O)C[C@@H](C)[C@H]2OC(C)=O [DICERANDROL B],5.5,1.6,1.2,3.4,14.1,2.3,1.3,2.2,8,1.5,3.6,1.3,8.5,10.2,1.2,2.4,34,1.9,2.7,7.3,IC50 [29]: 13 µM; IC50 [1]: 2.8 µM; IC50 [30]: 10 µM; IC50 [4]: 9.3 µM; Ratio IC50 (RPMI-8226 [31]): 2; IC50 (L-363 [8]): 16.7 µM; IC50 [13]: 4.6 µM; IC50 [14]: 5.5 µM; IC50 [21]: 5.2 µM; IC50 [32]: 9.2 µM; IC50 [33]: 13.7 µM; IC50 [28]: 5.7 µM
CC(=O)OC[C@]12Oc3ccc(-c4ccc5c(c4O)C(=O)C4=C(O)C[C@@H](C)[C@@H](OC(C)=O)[C@@]4(COC(C)=O)O5)c(O)c3C(=O)C1=C(O)C[C@@H](C)[C@H]2OC(C)=O [DICERANDROL C],13.3,3.5,2.1,5.4,45.2,13.9,3.3,10,20.8,7.5,14.3,4,18.1,10.8,2.8,4.8,121,4.8,7.1,14.7,–
